From ChEMBL document CHEMBL1629418, “Spiroimidazolidinone NPC1L1 inhibitors. Part 2: structure-activity studies and in vivo efficacy” (Bioorg Med Chem Lett, 2010) come the findings set out here.

Structures are written as SMILES.

The test system of test [1] is Mus musculus. As to the kind of experiment: Inhibition of [3H]cholesterol absorption in C57BL/6 mouse plasma at 1 mg/kg, po after 5 hrs. Format: functional. The settings on record: C57BL/6, Plasma. The method, boiled down: (§1)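 Male C57BL/6 mice received compound orally as a suspension in 0.2 mL of 0.25% methocel. After 30 min, mice were given 0.2 mL oral [3H]cholesterol in IntraLipid. Mice were euthanized at 1.5 h or 5 h. Plasma [3H]cholesterol was counted from cardiac-puncture blood; liver was saponified for [3H]cholesterol. Six data points per dose were averaged; % inhibition reported.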

For test [2], the system named is Mus musculus. As to the kind of experiment: Inhibition of [3H]cholesterol absorption in C57BL/6 mouse plasma at 1 mg/kg, po after 1.5 hrs. Format: functional. The settings on record: C57BL/6, Plasma. In outline:
as §1

Test [3] relates to Mus musculus. As to the kind of experiment: Inhibition of cholesterol-absorption in mouse plasma at 100 mg/kg, po. Format: functional. In outline:
as §1

Test [4] concerns Mus musculus. Put plainly: Inhibition of cholesterol-absorption in mouse liver at 100 mg/kg, po. Format: functional. In outline:
as §1

Test [5] deals with NPC1-like intracellular cholesterol transporter 1 (Mus musculus) (UniProt Q6T3U4). Put plainly: Displacement of [35S](2S,3S,4S,5R,6S)-6-(4-((2S,3R)-3-((S)-3-(4-fluorophenyl)-3-hydroxypropyl)-1-(4-(3-(methylsulfonamido)prop-1-ynyl)phenyl)-4-oxoazetidin-2-yl)phenoxy)-3,4,5-trihydroxytetrahydro-2H-pyran-2-carboxylic acid from mouse NCP1L1 expressed in mouse brush border membrane. Format: cell membranes.

In test [6] the target is T1, NPC1-like intracellular cholesterol transporter 1 (Homo sapiens, UniProt Q9UHC9).
T1 sequence (Q9UHC9 whole entry): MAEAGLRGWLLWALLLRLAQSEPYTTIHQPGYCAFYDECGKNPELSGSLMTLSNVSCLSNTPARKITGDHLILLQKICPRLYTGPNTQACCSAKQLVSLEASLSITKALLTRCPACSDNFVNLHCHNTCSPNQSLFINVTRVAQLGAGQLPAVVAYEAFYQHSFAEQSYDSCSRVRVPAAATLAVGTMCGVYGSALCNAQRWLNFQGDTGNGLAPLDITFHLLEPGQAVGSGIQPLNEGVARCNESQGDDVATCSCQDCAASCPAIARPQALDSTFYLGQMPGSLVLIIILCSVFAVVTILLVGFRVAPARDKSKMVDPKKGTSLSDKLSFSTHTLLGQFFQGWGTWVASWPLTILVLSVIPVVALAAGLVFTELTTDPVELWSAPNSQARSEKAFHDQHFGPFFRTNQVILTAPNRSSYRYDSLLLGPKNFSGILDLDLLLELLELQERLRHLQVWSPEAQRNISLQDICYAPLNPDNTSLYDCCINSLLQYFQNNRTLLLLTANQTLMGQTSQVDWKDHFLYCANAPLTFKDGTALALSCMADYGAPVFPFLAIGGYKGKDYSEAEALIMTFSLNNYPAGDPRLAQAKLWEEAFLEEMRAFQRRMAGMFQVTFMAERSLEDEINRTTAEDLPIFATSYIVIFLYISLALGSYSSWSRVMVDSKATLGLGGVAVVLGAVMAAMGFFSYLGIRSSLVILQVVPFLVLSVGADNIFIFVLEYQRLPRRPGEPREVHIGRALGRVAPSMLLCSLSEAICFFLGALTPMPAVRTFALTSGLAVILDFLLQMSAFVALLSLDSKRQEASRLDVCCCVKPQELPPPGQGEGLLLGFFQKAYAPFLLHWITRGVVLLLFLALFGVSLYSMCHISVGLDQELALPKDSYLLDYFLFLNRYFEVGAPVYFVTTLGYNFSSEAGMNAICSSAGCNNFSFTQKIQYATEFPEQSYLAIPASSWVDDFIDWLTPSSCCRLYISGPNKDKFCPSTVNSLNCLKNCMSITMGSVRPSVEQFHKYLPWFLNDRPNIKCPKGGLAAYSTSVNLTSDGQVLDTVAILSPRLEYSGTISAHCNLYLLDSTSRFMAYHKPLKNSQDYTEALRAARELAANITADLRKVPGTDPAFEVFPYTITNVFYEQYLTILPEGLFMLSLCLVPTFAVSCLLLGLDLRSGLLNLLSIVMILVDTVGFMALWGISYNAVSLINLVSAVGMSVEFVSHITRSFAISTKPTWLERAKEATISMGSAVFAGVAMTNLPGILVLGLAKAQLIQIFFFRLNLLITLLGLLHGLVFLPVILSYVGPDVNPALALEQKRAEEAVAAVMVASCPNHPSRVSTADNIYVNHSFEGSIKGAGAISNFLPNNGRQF
Put plainly: Displacement of [35S](2S,3S,4S,5R,6S)-6-(4-((2S,3R)-3-((S)-3-(4-fluorophenyl)-3-hydroxypropyl)-1-(4-(3-(methylsulfonamido)prop-1-ynyl)phenyl)-4-oxoazetidin-2-yl)phenoxy)-3,4,5-trihydroxytetrahydro-2H-pyran-2-carboxylic acid from human NCP1L1 expressed in HEK 293. Format: cell-based, HEK293. On the technique in general: In a radioligand displacement assay an active substance lowers the binding of a labelled ligand.

Test [7] deals with T2, NPC1-like intracellular cholesterol transporter 1 (Homo sapiens) (UniProt Q9UHC9).
T2 sequence (whole entry): T1 sequence (Q9UHC9 whole entry)
Put plainly: Binding affinity to human NPC1L1.

In test [8] the test system is Mus musculus. Put plainly: Inhibition of [3H]cholesterol absorption in C57BL/6 mouse plasma at 30 mg/kg, po after 1.5 hrs. Format: functional. The settings on record: C57BL/6, Plasma. The method, boiled down:
as §1

Test [9] concerns Mus musculus. As to the kind of experiment: Inhibition of [3H]cholesterol absorption in C57BL/6 mouse plasma at 100 mg/kg, po after 1.5 hrs. Type of test: functional. To be noted: C57BL/6, Plasma. In outline:
as §1

In test [10] the test system is Mus musculus. As to the kind of experiment: Inhibition of cholesterol-absorption in mouse plasma at 30 mg/kg, po. Format: functional. In outline: as §1
The subject of test [11] is Mus musculus. As to the kind of experiment: Inhibition of [3H]cholesterol absorption in C57BL/6 mouse plasma at 10 mg/kg, po after 1.5 hrs. Type of test: functional. The settings on record: C57BL/6, Plasma. The method, boiled down:
as §1

Test [12] deals with Mus musculus. Put plainly: Inhibition of [3H]cholesterol absorption in C57BL/6 mouse plasma at 100 mg/kg, po after 5 hrs. Type of test: functional. The settings on record: C57BL/6, Plasma. In outline:
as §1

In test [13] the test system is Mus musculus. As to the kind of experiment: Inhibition of cholesterol-absorption in mouse plasma at 10 mg/kg, po. Format: functional. The method, boiled down:
as §1

Test [14] concerns Mus musculus. Put plainly: Inhibition of cholesterol-absorption in mouse at 10 mg/kg, po. Format: functional. The method, boiled down:
as §1

NPC1-like intracellular cholesterol transporter 1 (Mus musculus), sequence (Q6T3U4 21-1333 limits assumed): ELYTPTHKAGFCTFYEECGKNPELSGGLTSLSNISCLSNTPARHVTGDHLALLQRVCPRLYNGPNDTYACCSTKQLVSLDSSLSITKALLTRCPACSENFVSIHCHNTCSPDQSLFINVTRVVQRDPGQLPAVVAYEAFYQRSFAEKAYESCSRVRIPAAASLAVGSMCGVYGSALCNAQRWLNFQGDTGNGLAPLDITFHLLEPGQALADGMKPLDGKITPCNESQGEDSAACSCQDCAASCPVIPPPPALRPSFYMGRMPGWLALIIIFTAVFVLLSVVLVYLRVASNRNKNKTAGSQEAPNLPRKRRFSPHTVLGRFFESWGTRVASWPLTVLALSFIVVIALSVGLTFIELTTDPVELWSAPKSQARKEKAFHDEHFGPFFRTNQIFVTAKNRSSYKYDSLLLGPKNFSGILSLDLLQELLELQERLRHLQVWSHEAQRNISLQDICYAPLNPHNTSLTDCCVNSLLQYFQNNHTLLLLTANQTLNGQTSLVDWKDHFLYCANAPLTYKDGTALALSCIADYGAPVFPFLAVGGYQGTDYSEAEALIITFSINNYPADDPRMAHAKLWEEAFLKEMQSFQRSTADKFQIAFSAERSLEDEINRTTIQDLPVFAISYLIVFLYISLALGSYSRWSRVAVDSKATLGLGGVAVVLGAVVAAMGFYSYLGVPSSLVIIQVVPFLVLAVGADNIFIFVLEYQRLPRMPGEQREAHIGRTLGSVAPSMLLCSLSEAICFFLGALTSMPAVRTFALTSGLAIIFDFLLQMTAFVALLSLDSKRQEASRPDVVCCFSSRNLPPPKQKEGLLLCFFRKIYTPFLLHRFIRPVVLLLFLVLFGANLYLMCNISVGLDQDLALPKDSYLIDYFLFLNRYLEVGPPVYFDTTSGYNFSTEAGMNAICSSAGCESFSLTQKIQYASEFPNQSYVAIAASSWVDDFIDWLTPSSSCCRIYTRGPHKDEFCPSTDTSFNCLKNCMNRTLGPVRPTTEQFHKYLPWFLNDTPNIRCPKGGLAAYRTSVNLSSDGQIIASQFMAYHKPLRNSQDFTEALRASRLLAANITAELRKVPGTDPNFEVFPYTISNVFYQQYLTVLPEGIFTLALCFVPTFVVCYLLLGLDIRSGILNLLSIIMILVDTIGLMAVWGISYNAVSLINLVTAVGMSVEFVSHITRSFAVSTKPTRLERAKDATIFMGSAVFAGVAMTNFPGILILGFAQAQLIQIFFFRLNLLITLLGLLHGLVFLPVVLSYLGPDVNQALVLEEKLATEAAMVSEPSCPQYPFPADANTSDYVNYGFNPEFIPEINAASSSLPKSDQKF

Take `O=C1[C@H](CC[C@H](O)c2ccc(F)cc2)[C@@H](c2ccc(O)cc2)N1c1ccc(F)cc1` [EZETIMIBE]: the inhibition in vivo at 1 mg/kg with Mus musculus [1] was found to be 90%; in the test on Mus musculus [2], 7%.

Turning to `O=C(CN1CN(c2ccccc2)C2(CCN(C(=O)c3ccc(C4CCCCC4)cc3)CC2)C1=O)N1CCN(C(=O)c2ccccc2)CC1`, the inhibition in vivo at 100 mg/kg in the test with Mus musculus [3] came out at 52%; with Mus musculus [4] it was 46%. Besides, the 50% inhibitory concentration (IC50) is 19 µM in test [5] and 4.8 µM in test [6].

`CC(C)(C)c1ccc(C(=O)N2CCC3(CC2)C(=O)N(CC(=O)N2CCCCC2)CN3c2ccccc2)cc1`: the Activity in test [7] amounted to 2.5 µM.

Regarding `CCc1nn(CC)c(C2CCN(C(=O)CN3CN(c4ccccc4)C4(CCN(C(=O)c5ccc(C(C)(C)C)cc5)CC4)C3=O)CC2)c1C`, the inhibition in vivo at 100 mg/kg with Mus musculus [3] was 62%; in the test on Mus musculus [9], 62%; in the test on Mus musculus [12] it was 67%. The IC50 in [5] turned out to be 40 µM; in test [6], 2.5 µM. For the same compound, the inhibition in vivo at 30 mg/kg with Mus musculus [8] and in the test on Mus musculus [10] was 48% in each case. Moreover, the inhibition in vivo at 10 mg/kg in the test with Mus musculus [11] and in the test with Mus musculus [13] was 35% throughout.

Consider `O=C(CN1CN(c2ccccc2)C2(CCN(C(=O)c3ccc(C4CCCCC4)cc3)CC2)C1=O)NCCCCO`, for which the IC50 in [6] is 1.7 µM. Further, the inhibition in vivo at 10 mg/kg in the test on Mus musculus [14] was 52%.

As to `COC(=O)CCCNC(=O)CN1CN(c2ccccc2)C2(CCN(C(=O)c3ccc(C(C)(C)C)cc3)CC2)C1=O`, the inhibition in vivo at 10 mg/kg with Mus musculus [14] worked out at 35%.

With `CC(C)(C)OC(=O)NCCCCNC(=O)CN1CN(c2ccccc2)C2(CCN(C(=O)c3ccc(C(C)(C)C)cc3)CC2)C1=O`, at 10 mg/kg the inhibition in vivo in the test on Mus musculus [14] was 7%.

Take `CC(C)(C)OC(=O)N1CCN(C(=O)CN2CN(c3ccccc3)C3(CCN(C(=O)c4ccc(C(C)(C)C)cc4)CC3)C2=O)CC1`: the half-inhibitory concentration (IC50) in [5] was 49 µM; in [6], 1 µM.

In the test on Mus musculus [14], `COC(=O)CCNC(=O)CN1CN(c2ccccc2)C2(CCN(C(=O)c3ccc(C(C)(C)C)cc3)CC2)C1=O` showed an inhibition in vivo at 10 mg/kg of 44%.

Take `CCOC(=O)C1CCN(C(=O)CN2CN(c3ccccc3)C3(CCN(C(=O)c4ccc(C(C)(C)C)cc4)CC3)C2=O)CC1`: in test [6], the half-maximal inhibitory concentration (IC50) came to 3.1 µM.

For `CC(C)(C)OC(=O)N1CCN(C(=O)CN2CN(c3ccccc3)C3(CCN(C(=O)c4ccc(C5CCCCC5)cc4)CC3)C2=O)CC1`, the inhibition in vivo at 100 mg/kg with Mus musculus [3] is 4.5%; with Mus musculus [4], 58%. Besides, the results for the IC50 in test [5] and in [6] were 49 µM and 3.5 µM, respectively.

In turn, `CC(C)(C)OC(=O)NCCNC(=O)CN1CN(c2ccccc2)C2(CCN(C(=O)c3ccc(C4CCCCC4)cc3)CC2)C1=O` came in with an IC50 in [6] of 13.7 µM.

Turning to `CS(=O)(=O)N1CCN(C(=O)CN2CN(c3ccccc3)C3(CCN(C(=O)c4ccc(C5CCCCC5)cc4)CC3)C2=O)CC1`, the concentration for half-maximal inhibition (IC50) in [6] was determined as 6.3 µM.

`NCCNC(=O)CN1CN(c2ccccc2)C2(CCN(C(=O)c3ccc(C4CCCCC4)cc3)CC2)C1=O` came in with an IC50 in test [6] of 26.5 µM.

In test [6], `CCC1CCCN(C(=O)CN2CN(c3ccccc3)C3(CCN(C(=O)c4ccc(C5CCCCC5)cc4)CC3)C2=O)C1` (configuration not stated) gave a half-inhibitory concentration (IC50) of 2.6 µM. Compared with the last compound, the IC50 is about 10-fold lower.

In test [6], `CC(C)(C)c1ccc(C(=O)N2CCC3(CC2)C(=O)N(CC(=O)NCCNS(C)(=O)=O)CN3c2ccccc2)cc1` displayed a half-maximal inhibitory concentration (IC50) of 49 µM.

In [6], `CC1CCCN(C(=O)CN2CN(c3ccccc3)C3(CCN(C(=O)c4ccc(C(C)(C)C)cc4)CC3)C2=O)C1` (configuration not stated) came in with a concentration for half-maximal inhibition (IC50) of 12 µM.

With `O=C(CN1CN(c2ccccc2)C2(CCN(C(=O)c3ccc(C4CCCCC4)cc3)CC2)C1=O)NCCCO`, the inhibition in vivo at 100 mg/kg in the test with Mus musculus [3] is 43%; in the test on Mus musculus [4], 70%. In [6], this compound yielded an IC50 of 14 µM. Further, the inhibition in vivo at 10 mg/kg in the test on Mus musculus [14] stood at 42%.

Regarding `CS(=O)(=O)NCCCNC(=O)CN1CN(c2ccccc2)C2(CCN(C(=O)c3ccc(C4CCCCC4)cc3)CC2)C1=O`, the inhibition in vivo at 100 mg/kg with Mus musculus [3] and in the test with Mus musculus [4] was under 5% each time. Moreover, in [6], the IC50 stood at 2.5 µM. Moreover, 10 mg/kg produced 42% inhibition in vivo in the test on Mus musculus [14].

`O=C(CN1CN(c2ccccc2)C2(CCN(C(=O)c3ccc(C4CCCCC4)cc3)CC2)C1=O)N1CCN(S(=O)(=O)c2ccccc2)CC1` returned an IC50 in test [6] of 14.2 µM.

In the case of `CCn1nc(Cc2ccccc2)cc1C1CCN(C(=O)CN2CN(c3ccccc3)C3(CCN(C(=O)c4ccc(C(C)(C)C)cc4)CC3)C2=O)CC1`, the half-inhibitory concentration (IC50) in test [6] came out at 6.4 µM.

Compound `CC(C)(C)OC(=O)NCNC(=O)CN1CN(c2ccccc2)C2(CCN(C(=O)c3ccc(C(C)(C)C)cc3)CC2)C1=O` showed an IC50 in [6] of 59 µM.

In test [6], `CC(C)(C)OC(=O)NCC1CCN(C(=O)CN2CN(c3ccccc3)C3(CCN(C(=O)c4ccc(C5CCCCC5)cc4)CC3)C2=O)CC1` registered a 50% inhibitory concentration (IC50) of 2.5 µM.

Compound `CC(C)(C)OC(=O)NCCCNC(=O)CN1CN(c2ccccc2)C2(CCN(C(=O)c3ccc(C4CCCCC4)cc3)CC2)C1=O` displayed an IC50 in test [6] of 3.7 µM. The IC50 values of the last two compounds are within 1.5-fold of each other.

Broadly, the inhibition in vivo is the share of the control response that was lost under treatment. Low values mean a response near the control, high ones a response far below the control. Broadly, the IC50 is the concentration that gives 50% inhibition. Read a low IC50 as greater potency.
